Assay results reported in PubChem BioAssay AID493031 (Broad Institute, 2011).
Calls of active or inactive are those of the source.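 How the source made its calls: active means at 10 µM, induced P-selectin expression inhibited by 50% or more; inactive means less than 50% inhibition.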

Tested on: human washed platelets, SFLLRN-induced P-selectin, flow cytometry
Assay: inhibition of SFLLRN-induced platelet P-selectin surface expression, cell-based, human washed platelets, flow cytometry, dry powder, single point (AID 493031)
Conditions: at 10 µM; hits give high values
Procedure, shortened: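 Material: washed platelets from individual donors; Also added: SFLLRN stimulation; Dosing: compound at 10 µM; Timing: 20 min compound pretreatment, 15 min SFLLRN activation, 20 min antibody staining; Measured by: flow cytometry, PE anti-P-selectin staining.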

| SMILES | inhibition |
| --- | --- |
| CCCC(=O)Nc1cccc(NC(=O)c2ccc(Cl)cc2)c1 | 73.9% |
| CCCC(=O)Nc1cccc(NC(=O)c2cccc(-c3ccccc3)c2)c1 | 94.4% |
| CCCC(=O)Nc1cccc(NC(=O)c2cccc(NC(C)=O)c2)c1 | 41% (inactive) |
| CCCC(=O)Nc1cccc(NC(=O)c2ccccc2F)c1 | 97.4% |
| CCCC(=O)Nc1cccc(NC(=O)c2ccc(F)cc2)c1 | 56.9% |
| CCCC(=O)Nc1cccc(NC(=O)c2ccco2)c1 | 30.5% (inactive) |
| O=C(Nc1ccccc1)c1ccccc1Br | 98.5% |
| CCCC(=O)Nc1cccc(NC(=O)c2ccc(C)cc2)c1 | 21.8% (inactive) |
| CCCC(=O)Nc1cccc(NC(=O)c2ccccc2C)c1 | 95.8% |
| CCCC(=O)Nc1cccc(NC(=O)c2ccc(S(C)(=O)=O)cc2)c1 | 9.82% (inactive) |
| CCCC(=O)Nc1cccc(NC(=O)c2ccccc2Cl)c1 | 98.3% |
| CCCC(=O)Nc1cccc(NC(=O)c2cccnc2)c1 | 4.33% (inactive) |
| CCCC(=O)Nc1cccc(NC(=O)c2ccc(C(F)(F)F)cc2)c1 | 21% (inactive) |
| CCCC(=O)Nc1cccc(NC(=O)c2cnc3ccccc3c2)c1 | 10.4% (inactive) |
| CCCC(=O)Nc1cccc(NC(=O)c2cccc(Cl)c2)c1 | 94.1% |
| CCCC(=O)Nc1cccc(NC(=O)c2cccc([N+](=O)[O-])c2)c1 | 50.7% |
| CCCC(=O)Nc1cccc(NC(=O)c2cccc(Oc3ccccc3)c2)c1 | 92% |
| CCCC(=O)Nc1cccc(NC(=O)c2cccc(S(C)(=O)=O)c2)c1 | 23.9% (inactive) |
| CCCC(=O)Nc1cccc(NC(=O)c2ccccc2OC)c1 | 46.1% (inactive) |
| CCCC(=O)Nc1cccc(NC(=O)c2ccc(OC)cc2)c1 | 15.3% (inactive) |
| CCCC(=O)Nc1cccc(NC(=O)c2cccc(C#N)c2)c1 | 66.7% |
